# Experimental data published in paper PMC3770484 (European journal of medicinal chemistry, 2013).
# What was measured:
# [1] = system: tubulin (colchicine site); experiment: Inhibition of [3H]colchicine binding to tubulin; conditions: tubulin 1 μM, [3H]colchicine 5 μM, 10 min at 37 °C, ± SD
# Procedure, shortened: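 Tritiated colchicine (5.0 μM) incubated with 1.0 μM tubulin and test compound at 5.0 or 1.0 μM for 10 min at 37 °C. At this point about 40-60% of maximum colchicine binding occurs in controls. Percent inhibition of binding reported. Compounds inhibiting by more than 80% at 5 μM were retested at 1 μM.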
# [2] = system: human tumor cell line panel (A549, KB, KBvin, and DU145); experiment: SRB cytotoxicity, range over the whole HTCL panel; format: cell-based; conditions: read-out: GI50 range over HTCL panel
# Procedure, shortened: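 Sulforhodamine B growth assay on human A-549, KB, DU145 and KBvin lines; KBvin is a vincristine-resistant, P-gp-expressing KB subline. Paclitaxel served as reference.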
SMILES,Inhibition of colchicine binding (%) inhibition ([1]; inhibitor at 1 μM) [%],Inhibition of colchicine binding (%) inhibition ([1]; inhibitor at 5 μM) [%],GI50 [2] [nM]
"COc1ccc(/C=C\c2cc(OC)c(OC)c(OC)c2)cc1O [CA4, combretastatin A-4]",90 ± 0.2,98 ± 0.6,
"COc1ccc2c(c1)CCCN2c1nc(Cl)nc2ccccc12 [Compound 6d, N-(2′-Chloroquinazol-4′-yl)-6-methoxy-1,2,3,4-tetrahydroquinoline]",,,1.5 to 1.7
